TAAR1 antag: antagonists of human TAAR1; Q96RJ0; CHO RD-HGA16 TAAR1, Fluo-8 calcium fluorescence, antagonist; inhibition, % at 3 µM; 360,000 compounds, 1.5% hits; AID 624466;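 active = inhibition above a per-plate cutoff, the mean inhibition of test compounds on that plate plus 3 SD, cut at about 49% in these data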;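 also: 0% = DMSO plus EC80 beta-PEA response and 100% = DMSO alone without agonist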
Target sequence (Q96RJ0 whole entry, looked up): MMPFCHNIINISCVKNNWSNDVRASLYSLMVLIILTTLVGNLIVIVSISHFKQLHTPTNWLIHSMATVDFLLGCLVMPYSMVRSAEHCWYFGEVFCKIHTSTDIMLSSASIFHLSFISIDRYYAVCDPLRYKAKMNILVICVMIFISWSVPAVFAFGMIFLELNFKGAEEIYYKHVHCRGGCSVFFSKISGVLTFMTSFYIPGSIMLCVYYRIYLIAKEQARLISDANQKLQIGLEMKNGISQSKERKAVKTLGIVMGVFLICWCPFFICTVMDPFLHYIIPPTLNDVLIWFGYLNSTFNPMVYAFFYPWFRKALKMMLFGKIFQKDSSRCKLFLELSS
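Test system – hTAAR1-expressing CHO RD-HGA16 cells, Gα16-coupled · Reagent – β-PEA at EC80 concentration, post-compound challenge · Compound dosing – 3 µM, single point · Timing – 140 s kinetic read after compound, 140 s after agonist · Detection – Fluo-8 intracellular calcium dye fluorescence, real-time kinetic reads · Control set – DMSO and EC80 PEA controls · Repeats – n of 1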
CHO parental Ca: counter-screen: ATP calcium response change in parental CHO cells. parental CHO-K1, ATP-induced calcium, Fluo-8 fluorescence. 330,000 compounds, 0.63% hits. inhibition, % at 5.6 µM. AID 463079;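 active = inhibition above that plate's mean sample inhibition plus 3 SD, cut at about 26% in these data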;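 also: 0% = ATP-challenged DMSO wells and 100% = DMSO wells without ATP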
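Material – parental CHO cells · Reagent – ATP stimulus · Compound – single nominal dose of 5.6 µM per compound · Detection – Fluo-8 fluorescence · Read-out basis – percent inhibition of calcium signal · Controls – ATP-challenged DMSO wells low, unchallenged DMSO wells high · Repeats – no replicates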
OX1R antag-1: blocks the human orexin 1 receptor; CHO/OX1R cells, Fluo-8 calcium fluorescence, orexin A; inhibition, % at 5 µM; 330,000 compounds, 0.43% hits; AID 434989;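 active = inhibition above its plate's threshold, mean inhibition of all tested compounds on the plate plus 3 SD, cut at about 37% in these data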;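 also: 0% = orexin A challenge wells and 100% = SB-334867-A antagonist wells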
TAAR1 agonist: human TAAR1 agonism; Q96RJ0; activation, % at 3 µM; 360,000 compounds, 0.99% hits; CHO RD-HGA16 TAAR1, Fluo-8 calcium fluorescence; vehicle wells 0%, saturating PEA agonist 100%;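 active = activation above the mean activation of all test compounds in the run plus 3 SD, cut at about 38% in these data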
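Test system: RD-HGA16 (CHO) cells co-expressing Gα16 and hTAAR1 | Doses: Single dose, 3 µM | Schedule: 17-24 h seeding, 75 min 37 °C dye, 30 min RT | Evaluation: % activation from peak over basal fluorescence ratio, DMSO-to-PEA scaled | Technique: Kinetic Fluo-8 calcium fluorescence | Benchmarks: Low control DMSO, high control PEA (EC100)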
OX1R antag-2: antagonists of human orexin 1 receptor (OX1R) | O43613 | OX1R-expressing cells, FRET antagonist read-out | inhibition, % at 6.6 µM | 330,000 compounds, 1.8% hits; in the data active = inhibition mostly above about 38%, no sharp cut-off; inactive = mostly below about 40%;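 also: 0% = agonist challenge alone and 100% = reference antagonist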
NTR1 agonist: NTR1 (human) agonism; P30989; NTR1-U2OS beta-arrestin-GFP spot imaging, agonist mode; activation, % at 20 µM; 330,000 compounds, 0.17% hits; AID 493036;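 active = activation at or above 40% of the spot to cytoplasm intensity ratio, with at least 20 cells analyzed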;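 also: 0% = DMSO without peptide and 100% = 100 nM NTR1 peptide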
Starred values were filed as active, the others as inactive. Most compounds without a hit are left out; they make up all but 4% or so of the library.

Screening COc1cccc(CN(C)C(=O)CSCC(=O)Nc2cccc(C)c2)c1OC returned TAAR1 antag -17.8, CHO parental Ca -25.0, OX1R antag-1 -28.1, TAAR1 agonist 10.8, OX1R antag-2 9.4 and NTR1 agonist 1.8.
`Cc1c(NS(=O)(=O)c2cccc3nsnc23)c(=O)n(-c2ccccc2)n1C` gave TAAR1 antag 10.9, CHO parental Ca -11.5, OX1R antag-1 -12.1, TAAR1 agonist 0.0, OX1R antag-2 76.7* and NTR1 agonist 0.6.
For COc1ccc(C(=O)C[n+]2cccc3cc(OC)ccc32)cc1 the results were TAAR1 antag 17.9, CHO parental Ca 3.0, OX1R antag-1 -7.3, TAAR1 agonist 0.8, OX1R antag-2 13.9 and NTR1 agonist -2.4.
Screening Cc1cc(C)c(NC(=O)C2c3ccccc3Oc3ccccc32)c(C)c1 returned TAAR1 antag -13.8, CHO parental Ca -6.8, OX1R antag-1 -13.9, TAAR1 agonist -0.8, OX1R antag-2 9.7 and NTR1 agonist -3.6.
CCOc1ccc(N2C(=O)CC(NCCc3c[nH]c4ccccc34)C2=O)cc1 (stereo not given) was read as TAAR1 antag -1.2, CHO parental Ca -7.4, OX1R antag-1 14.0, TAAR1 agonist 8.3, OX1R antag-2 61.4* and NTR1 agonist -1.3.
O=C(Nc1ccnn1C1CCN(C(=O)CCc2ccc(F)cc2)CC1)C1CCOC1 (stereo not given) was read as TAAR1 antag -8.9, CHO parental Ca -0.1, OX1R antag-1 -5.8, TAAR1 agonist 0.8, OX1R antag-2 19.1 and NTR1 agonist 1.1.
OCCNc1ncnc2c1ncn2[C@H]1CN(Cc2ccc(Cl)cc2)C[C@@H](CO)O1 was read as TAAR1 antag -3.8 and TAAR1 agonist -0.1.
CCc1ccc2nc(N(CCCN(C)C)C(=O)c3ccc(S(=O)(=O)N(C)C4CCCCC4)cc3)sc2c1 was read as TAAR1 antag 51.0*, CHO parental Ca 13.6, OX1R antag-1 7.9, TAAR1 agonist 38.6*, OX1R antag-2 19.5 and NTR1 agonist 10.4.
For O=C(c1ccco1)N1CCN(C(=O)N2CCCC2)CC1 the results were TAAR1 antag -21.9, CHO parental Ca 8.9, OX1R antag-1 4.4, TAAR1 agonist 1.0, OX1R antag-2 2.8 and NTR1 agonist 0.8.
O=C(O)CSCc1cnn(-c2ccccc2)c1-n1cccc1 was read as TAAR1 antag -14.1, CHO parental Ca -2.0, OX1R antag-1 -2.8, TAAR1 agonist 3.4, OX1R antag-2 7.7 and NTR1 agonist -1.0.
`COc1ccc(Cl)cc1NC(=O)CSc1nnc(Cc2ccc(C)cc2)c(=O)[nH]1` gave TAAR1 antag -19.3, CHO parental Ca -5.1, OX1R antag-1 -15.4, TAAR1 agonist 1.1, OX1R antag-2 49.8* and NTR1 agonist -0.5.
Screening N#Cc1nc(Cc2ccccc2)oc1NCc1ccccc1Cl returned TAAR1 antag 34.5, CHO parental Ca 35.6*, OX1R antag-1 21.9, TAAR1 agonist 0.5, OX1R antag-2 32.2 and NTR1 agonist 3.1.
For O=C(O)c1cnc(-c2ccccc2)nc1Sc1ccccc1Cl the results were TAAR1 antag -24.1, CHO parental Ca -0.1, OX1R antag-1 -22.1, TAAR1 agonist -0.8, OX1R antag-2 56.0* and NTR1 agonist 1.9.
CC(Oc1ccccc1F)C(=O)NC1CCS(=O)(=O)C1 (stereo not given) was read as TAAR1 antag -21.1, CHO parental Ca 6.3, OX1R antag-1 -7.8, TAAR1 agonist 0.5, OX1R antag-2 8.5 and NTR1 agonist 0.0.
Screening CCC1Sc2ccccc2N(CC(=O)NCc2ccc3c(c2)OCO3)C1=O (stereo not given) returned TAAR1 antag 50.0*, CHO parental Ca -9.9, OX1R antag-1 -7.1, TAAR1 agonist 16.6, OX1R antag-2 23.5 and NTR1 agonist 0.8.
`CC(=O)N1CC(C)Sc2ccc(S(=O)(=O)NCCc3ccccc3)cc21` (stereo not given) gave TAAR1 antag 32.9, CHO parental Ca -6.4, OX1R antag-1 -23.0, TAAR1 agonist 43.6*, OX1R antag-2 26.4 and NTR1 agonist -1.3.
`Cc1nn(-c2ccccc2)c2sc(-c3n[nH]c(=S)o3)cc12` gave TAAR1 antag 9.0, CHO parental Ca -13.7, OX1R antag-1 5.0, TAAR1 agonist 2.5, OX1R antag-2 40.9* and NTR1 agonist 2.4.
COc1cc(NS(=O)(=O)c2ccc(NC(=O)c3cccnc3)cc2)ncn1 was read as TAAR1 antag -9.8, CHO parental Ca -4.3, OX1R antag-1 -5.7, TAAR1 agonist 2.7, OX1R antag-2 10.2 and NTR1 agonist 0.2.
